Compound activity as filed in PubChem.
The list is not random: actives were taken first. Their share in the collection is about 2.5%.
SENP1 inh: human SENP1 catalytic domain inhibitors, primary screen, biochemical, FRET, uHTS | inhibition, % at 10 µM | 360,000 tested, 0.21% active | recombinant SENP1 catalytic domain, CyPet-SUMO1-YPet FRET cleavage | Sentrin-specific protease 1 (Homo sapiens), Q9P0U3;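 active means inhibition at least 30% at 10 µM, raw YFP signal under a set limit, fluorescence ratio 0.5 to 1.5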
Target sequence (Q9P0U3 419-644 limits assumed): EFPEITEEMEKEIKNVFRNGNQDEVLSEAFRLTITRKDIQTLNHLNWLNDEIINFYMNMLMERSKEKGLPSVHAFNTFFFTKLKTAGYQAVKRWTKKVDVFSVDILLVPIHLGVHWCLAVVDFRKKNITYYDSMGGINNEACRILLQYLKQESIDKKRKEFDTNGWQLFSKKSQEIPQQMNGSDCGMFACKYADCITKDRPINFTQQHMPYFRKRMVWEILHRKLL
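Controls: no-enzyme wells low, DMSO-plus-enzyme wells high control. Test system: human recombinant His6-tagged SENP1 catalytic domain enzyme. Reagent: SFCypet-SUMO1-SFYpet FRET protein substrate, 25 nM final. Doses: one dose per compound, 10 µM, 0.5% DMSO. Detection: FRET, CFP and YFP emission. Timing: 50 min reaction at room temperature.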
SENP7 block: SENP7 protease inhibitors, primary screen, biochemical, luminescence, uHTS; Sentrin-specific protease 7 (Homo sapiens), Q9BQF6; inhibition, % at 5 µM; AID 434973, 2010; recombinant SENP7, Z-RLRGG-aminoluciferin luminescence, 40 min; 330,000 tested, 1.5% active;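 active means inhibition above about 50% at the single test dose, limit read from the data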
SENP6 block: SENP6 protease inhibitors, primary screen, biochemical, luminescence, uHTS | Sentrin-specific protease 6 (Homo sapiens), Q9GZR1 | Recombinant SENP6 catalytic domain, aminoluciferin luminescence | inhibition, % at 10 µM | 330,000 tested, 1.8% active;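 active means inhibition above about 50% at the single tested dose, limit read from the data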
SENP8 block-1: SENP8 protease inhibitors, primary screen, biochemical, luminescence; inhibition, % at 10 µM; 330,000 tested, 1.2% active; Sentrin-specific protease 8 (Homo sapiens), Q96LD8; purified SENP8, Z-RLRGG-aminoluciferin cleavage; in the data active means inhibition above about 50%
Target sequence (Q96LD8 whole entry, looked up): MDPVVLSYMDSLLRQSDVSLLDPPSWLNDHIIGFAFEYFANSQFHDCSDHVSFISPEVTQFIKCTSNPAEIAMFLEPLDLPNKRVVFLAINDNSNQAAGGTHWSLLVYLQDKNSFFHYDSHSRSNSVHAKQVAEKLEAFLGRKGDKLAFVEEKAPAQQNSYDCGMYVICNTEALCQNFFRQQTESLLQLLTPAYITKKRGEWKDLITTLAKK
SENP8 block-2: human SENP8 protease inhibitors, primary screen, biochemical, fluorescence, Nedd8 protein substrate, uHTS. Sentrin-specific protease 8 (Homo sapiens), Q96LD8. recombinant SENP8. inhibition, % at 20 µM. 360,000 tested, 0.64% active. AID 602440, 2012; in the data active means inhibition mostly above about 40%, no sharp cut-off; inactive means mostly below about 27%
SENP8 conf: SENP8 protease inhibitors, retest, confirmation, biochemical, luminescence, single concentration; shares compounds with SENP7 block; Recombinant SENP8, Z-RLRGG-aminoluciferin luminescence, 60 min; inhibition, % at 12.5 µM; 6,200 tested, 40% active; AID 488912, 2010;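 active means mean inhibition across replicates above about 50%, limit read from the data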
SENP6 confirm: SENP6 protease inhibitors, confirmation, biochemical, luminescence, single concentration; 6,200 tested, 58% active; shares compounds with SENP7 block; inhibition, % at 12.5 µM; recombinant SENP6, Z-RLRGG-aminoluciferin luminescence
SENP7 confirm: SENP7 protease inhibitors, retest, confirmation, biochemical, luminescence, single concentration. 6,200 tested, 69% active. recombinant SENP7, Z-RLRGG-aminoluciferin luminescence, 40 min. shares compounds with SENP7 block. inhibition, % at 12.5 µM
Casp3 select: caspase-3 protease inhibitors, confirmation, selectivity assay for SENP inhibitor project, biochemical, single concentration; shares compounds with SENP7 block; purified caspase-3, Z-DEVD-aminoluciferin luminescence, 60 min; inhibition, % at 12.5 µM; 6,200 tested, 60% active; AID 488918, 2010;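 active means mean inhibition above about 50%, limit read from the data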
Target sequence (P42574 28-227 limits assumed): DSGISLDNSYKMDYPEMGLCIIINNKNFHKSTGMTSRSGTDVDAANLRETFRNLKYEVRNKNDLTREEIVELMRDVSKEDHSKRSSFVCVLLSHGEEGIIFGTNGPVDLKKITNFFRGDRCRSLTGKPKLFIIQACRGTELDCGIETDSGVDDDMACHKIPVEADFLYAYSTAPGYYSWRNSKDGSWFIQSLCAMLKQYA
SENP luc ctr: luminescence interference (SENP counter-screen); inhibition, % at 12.5 µM; 6,200 tested, 39% active; Pre-incubated SENP8/Z-RLRGG-aminoluciferin, luciferase luminescence interference; shares compounds with SENP7 block; AID 488919;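 active means mean inhibition above about 50% when retested at one dose, limit read from the data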
Of the large screens only hits and unclear results are named; the others gave an inactive call (follow-up assays come after a bar, where shown).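 How the source made its calls, unless noted: active means mean inhibition above about 50% in the one-dose retest (limit read from the data); inactive means the rest.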

COCCCN1CC(=O)N2C(c3cccc(OC)c3OC)c3[nH]c4ccccc4c3C[C@H]2C1=O (some centres undefined)	none
O=C(CSc1nccn1Cc1ccccc1)NC1CCCC1	none
Cc1[nH]c(C)c(S(=O)(=O)NCCc2ccc(S(N)(=O)=O)cc2)c1C(=O)N1CCCC1	none
CN(C)c1ccc(/C=C/C(=O)c2ccccc2O)cc1	SENP7 block 88.7, SENP6 block 92.2, SENP8 block-1 86.0 | SENP8 conf inactive | SENP6 confirm inactive | SENP7 confirm inactive | Casp3 select inactive | SENP luc ctr inactive
COc1cc(SC)ccc1C(=O)Nc1ccc2ncccc2c1	SENP7 block 88.4, SENP6 block 93.8, SENP8 block-1 88.4 | SENP8 conf inactive | SENP6 confirm 77.1 | SENP7 confirm 95.3 | Casp3 select 67.7 | SENP luc ctr inactive
Cn1cccc1C(=O)C(=O)Nc1ccccc1	SENP7 block 94, SENP6 block 92, SENP8 block-1 80 | SENP8 conf 89 | SENP6 confirm 90 | SENP7 confirm 100 | Casp3 select 95 | SENP luc ctr 88
Nc1cccc2cnccc12	SENP6 block 91, SENP8 block-1 89 | SENP8 conf inactive | SENP6 confirm inactive | SENP7 confirm inactive | Casp3 select inactive | SENP luc ctr inactive
CC(C)OC(=O)CSc1nnc(CNc2ccc(Cl)cc2)n1C	none
COc1ccc(NC(=O)c2cc(S(=O)(=O)N(Cc3ccccc3)c3ccccc3)ccc2Cl)cn1	none
CSCCC(c1nnnn1C1CCCC1)N1CCN(C/C=C/c2ccccc2)CC1 (centres undefined)	none (no result: SENP7 block, SENP6 block, SENP8 block-1)
O=[N+]([O-])c1ccc(C=CC=Cc2ccccc2)cc1	none (no result: SENP7 block, SENP6 block, SENP8 block-1)
Cc1ccc(/C(N)=N/OC(=O)c2ccc(C)cc2Cl)cc1	SENP7 block 85.1, SENP6 block 80.5, SENP8 block-1 70.3 | SENP8 conf 62.7 | SENP6 confirm 63.2 | SENP7 confirm 88.6 | Casp3 select 56.9 | SENP luc ctr inactive
CCOC(=O)c1nnsc1NC(=O)Nc1ccc(OC)cc1	SENP7 block 51.2 | SENP8 conf inactive | SENP6 confirm inactive | SENP7 confirm inactive | Casp3 select inactive | SENP luc ctr inactive
O=[N+]([O-])c1ccc(O)c(/C=N/Nc2ccccn2)c1	none (no result: SENP7 block, SENP6 block, SENP8 block-1)
O=C1c2ccc(Cl)cc2S(=O)(=O)c2cccc(C(=O)N3CCN(c4ncc(Br)cn4)CC3)c21	none
Cc1cccc(/C(N)=N/OC(=O)c2cccc3ccccc23)c1	SENP7 block 86.9, SENP6 block 86.7, SENP8 block-1 76.5 | SENP8 conf 86.3 | SENP6 confirm 84.6 | SENP7 confirm 96.1 | Casp3 select 72.3 | SENP luc ctr 82.2
COc1ccc2oc(=N)c(C(=O)Nc3ccccc3Cl)cc2c1	SENP7 block 61 | SENP8 conf inactive | SENP6 confirm inactive | SENP7 confirm inactive | Casp3 select inactive | SENP luc ctr inactive
CCOc1ccc(C(=O)NCC(=O)OCC(=O)Nc2ccc(C)c(S(=O)(=O)N(C)C)c2)cc1	none
O=C(COC(=O)c1cccc(Br)c1)NCC1CCCO1 (centres undefined)	none
Cc1cccc(C(=O)Nc2sc3c(c2C#N)CCCCC3)c1	SENP7 block 77 | SENP8 conf inactive | SENP6 confirm inactive | SENP7 confirm inactive | Casp3 select inactive | SENP luc ctr inactive
O=C(/C(=C(\[O-])c1ccccc1)[n+]1ccc2ccccc2c1)c1ccccc1	none (no result: SENP7 block, SENP6 block, SENP8 block-1)
Cc1ccc(O)c(NC(=O)c2cc(-c3ccccc3Cl)on2)c1	SENP7 block 63 | SENP8 conf inactive | SENP6 confirm inactive | SENP7 confirm inactive | Casp3 select inactive | SENP luc ctr inactive
N/C(=N\OC(=O)/C=C/c1ccc(Br)cc1)c1ccccn1	SENP7 block 52.9, SENP6 block 57.2 | SENP8 conf inactive | SENP6 confirm inactive | SENP7 confirm inactive | Casp3 select inactive | SENP luc ctr inactive
COC(=O)c1ccc(N=Nc2ccccc2)cc1	SENP7 block 58.7 | SENP8 conf inactive | SENP6 confirm 57.0 | SENP7 confirm 85.7 | Casp3 select inactive | SENP luc ctr inactive
CCC(C)(NC(=O)c1ccc2c(c1)OCO2)C(=O)NC1CCCCC1 (centres undefined)	none
C/C(=N\NC(=O)c1cc2c(s1)CCC(C)C2)c1ccc[nH]1 (centres undefined)	SENP7 block 70 | SENP8 conf inactive | SENP6 confirm inactive | SENP7 confirm 81 | Casp3 select 59 | SENP luc ctr inactive
O=C1CCOc2cc(OCc3ccccc3)ccc21	SENP7 block 95, SENP6 block 94, SENP8 block-1 88 | SENP8 conf 94 | SENP6 confirm 94 | SENP7 confirm 101 | Casp3 select 94 | SENP luc ctr 93
CCOc1ncccc1C(=O)OCC(=O)c1cc(C)n(Cc2ccco2)c1C	SENP6 block 71.3 | SENP8 conf 69.5 | SENP6 confirm 65.5 | SENP7 confirm 87.1 | Casp3 select 58.2 | SENP luc ctr inactive
CCN(CC)C(=O)[C@H]1C[C@H](CC(=O)NCCCn2ccnc2)C(=O)N2CCc3c([nH]c4cc(CCC(=O)N(C)C)ccc34)[C@]12C	none (no result: SENP6 block, SENP8 block-1)
O=c1oc2ccccc2cc1-c1cn2cccnc2n1	SENP6 block 58.5 | SENP8 conf inactive | SENP6 confirm inactive | SENP7 confirm 82.2 | Casp3 select 81.7 | SENP luc ctr inactive
CCOC(=O)c1sc(NC(=O)Nc2ccccc2F)nc1C	SENP7 block 93, SENP6 block 77, SENP8 block-1 67 | SENP8 conf inactive | SENP6 confirm inactive | SENP7 confirm 62 | Casp3 select 62 | SENP luc ctr inactive
Brc1ccc(-c2noc(-c3ccccn3)n2)o1	SENP7 block 91, SENP6 block 85, SENP8 block-1 86 | SENP8 conf inactive | SENP6 confirm 86 | SENP7 confirm 99 | Casp3 select 93 | SENP luc ctr inactive
